Experimental data taken from ChEMBL document CHEMBL1124200, “6-substituted 1,3,4,5-tetrahydrobenz[cd]indol-4-amines: potent serotonin agonists” (J Med Chem, 1988).

Columns and labels:
Rattus norvegicus [1] = assay: In vivo serum corticosterone concentration in male Wistar rats after injecting 0.3 mg/kg of compound subcutaneously; format: functional, organism-based; parameters: dose 0.3 mg/kg
In short: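 Serum corticosterone in male Wistar rats, measured spectrofluorometrically and reported per 100 mL of serum.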

[2] = molecular target: T1, Serotonin 2 (5-HT2) receptor (Rattus norvegicus, UniProt P30994+P08909+P14842); assay: Ability to inhibit binding of titreated spiperone to the 5-hydroxytryptamine 2 receptor in rat brain frontal cortex membranes; format: cell membranes, Membrane
In short: (§1)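 5HT-2 binding in rat frontal cortex membranes with [3H]spiperone as radioligand. Tested at eleven concentrations between 0.1 and 10 000 nM, each in duplicate. IC50 is the concentration that halves specific binding, obtained by curve fitting.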

Rattus norvegicus [3] = species on record: Rattus norvegicus; assay: Effect on 5HIAA (5-hydroxyindoleacetic acid) concentration in hypothalamus as an index of serotonin turnover in male Wistar rats expressed as percent of control; format: functional
In short: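 Hypothalamic 5-hydroxyindoleacetic acid in male Wistar rats, used as an index of serotonin turnover. Measured by liquid chromatography with electrochemical detection and expressed as percent of control.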

[4] = molecular target: Serotonin 1 (5-HT1) receptor (Rattus norvegicus, UniProt P28564+P30940+P19327+P28565); assay: Ability to inhibit binding of titreated serotonin to the 5-hydroxytryptamine 1 receptor in rat brain frontal cortex membranes; format: cell membranes, Membrane
[5] = molecular target: T1, Serotonin 2 (5-HT2) receptor; assay: Ability to inhibit binding of titreated spiperone to 5-hydroxytryptamine 2 receptor in rat brain frontal cortex membranes; format: cell membranes, Membrane; in short: as §1

| SMILES | Concentration (Rattus norvegicus [1]) | IC50 [2] | 5-HIAA level, % of control (Rattus norvegicus [3]) | IC50 [4] | IC50 [5] |
| --- | --- | --- | --- | --- | --- |
| CCCN(CCC)C1Cc2c[nH]c3ccc(C(N)=O)c(c23)C1 (stereo unspecified) | 49 µg 100ml-1 | 4817 nM | 61% | 83 nM |  |
| CCCN(CCC)C1Cc2c[nH]c3ccc(Br)c(c23)C1 (stereo unspecified) | 13 µg 100ml-1 |  | 77% | 241 nM | 15444 nM |
| CCCN(CCC)C1Cc2c[nH]c3ccc(OC)c(c23)C1 (stereo unspecified) | 48 µg 100ml-1 | 1179 nM | 58% | 36 nM |  |
| CN(C)C1Cc2c[nH]c3ccc(C(N)=O)c(c23)C1 (stereo unspecified) | 9 µg 100ml-1 | 5440 nM | 99% | 390 nM |  |
| CCCN(CCC)C1Cc2cccc3[nH]cc(c23)C1 (stereo unspecified) |  |  |  | 141 nM | 723 nM |
| COc1ccc2[nH]cc3c2c1CC(N(C)C)C3 (stereo unspecified) | 41 µg 100ml-1 | 1756 nM | 65% | 96 nM |  |
| CCCN(CCC)C1Cc2c[nH]c3ccc(C#N)c(c23)C1 (stereo unspecified) | 47 µg 100ml-1 |  | 90% | 90 nM | 390 nM |
